This is one part of the list. Calls of active or inactive are those of the source.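 The calls were made as follows: active = mean percent inhibition of duplicate wells above the buffer-only control mean plus 3 SD of those controls; inactive = the rest.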

The text below walks through data of PubChem BioAssay.

The target of this assay is Potassium voltage-gated channel subfamily E member 1 (Homo sapiens) + Potassium voltage-gated channel subfamily KQT member 1 (Homo sapiens) (UniProt P15382+P51787). The assay is described as follows: block of human IKs channel complex – CHO-K1 cells, thallium flux, FluxOR, selectivity assay for KCNQ1 inhibitor project (AID 652147).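 As to inhibition: 0% = buffer only wells and 100% = XE-991 inhibitor control.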 The note with it: KCNQ1/KCNE1 cells, FluxOR thallium flux fluorescence, at 10 µM; stronger effect = higher value. Summed up: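 System – KCNQ1/KCNE1 cells · Also added – depolarizing thallium/potassium stimulus, 5x stock with 12.5 mM Tl2SO4 and K2SO4 · Incubation – dye 90 min and compound 20 min at room temperature · Signal – kinetic FluxOR thallium-sensitive fluorescence, 1 Hz sampling, 150 s post-stimulus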
Chain of Potassium voltage-gated channel subfamily E member 1 (Homo sapiens) + Potassium voltage-gated channel subfamily KQT member 1 (Homo sapiens) (P51787 whole entry, looked up): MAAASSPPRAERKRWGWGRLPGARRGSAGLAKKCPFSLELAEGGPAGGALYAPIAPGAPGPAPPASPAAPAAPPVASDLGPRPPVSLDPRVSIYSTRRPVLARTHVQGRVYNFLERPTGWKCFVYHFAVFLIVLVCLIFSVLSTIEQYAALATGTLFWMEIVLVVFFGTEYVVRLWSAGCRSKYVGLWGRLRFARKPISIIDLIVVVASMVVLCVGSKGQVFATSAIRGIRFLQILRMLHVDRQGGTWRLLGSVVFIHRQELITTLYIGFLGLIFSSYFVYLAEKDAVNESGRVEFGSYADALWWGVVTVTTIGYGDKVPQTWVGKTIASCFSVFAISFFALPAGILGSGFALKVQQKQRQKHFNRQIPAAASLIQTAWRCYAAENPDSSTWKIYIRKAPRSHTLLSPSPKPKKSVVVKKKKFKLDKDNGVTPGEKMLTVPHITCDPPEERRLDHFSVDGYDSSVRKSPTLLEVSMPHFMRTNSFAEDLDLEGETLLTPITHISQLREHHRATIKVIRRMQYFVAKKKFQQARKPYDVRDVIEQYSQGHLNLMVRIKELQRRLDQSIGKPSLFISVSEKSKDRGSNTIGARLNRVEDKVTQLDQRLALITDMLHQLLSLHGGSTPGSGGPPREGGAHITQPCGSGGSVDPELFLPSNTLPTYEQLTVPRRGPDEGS
In the case of `O=C(Nc1ccc(Cl)cc1)Nc1ccc(Oc2cccnc2)nc1`, the outcome was inactive.
Same read-out and setting: the same measure for `c1ccc2c(c1)C(=NC1CCCCC1)NC2=NC1CCCCC1`: “inactive”.
Still for that read-out and setting: the same measure for `Cn1nc(-c2ccc(Cl)cc2)c2cc(C(=O)NCc3ccco3)sc21`: “inactive”.
As to `O=C(NC(=S)Nc1ccccc1C(=O)O)c1ccc(-c2ccc(Br)cc2)o1`, the inhibition was 78% (active).
As to `O=C(Nc1nnc(S(=O)(=O)N2CCCCCC2)s1)c1cccc(Br)c1`, the result was inactive.
As to `CC1CCC2(CC1)NC(=O)N(CC(=O)c1cccn1C)C2=O` (stereo not given), the result was inactive.
In the case of `Cc1cc2nc3c(=O)n(Cc4ccccc4)c(=O)[nH]c3nc2cc1N`, the inhibition is 110% (active).
Take `Cc1ccc(S(=O)(=O)Nc2ccc3ncccc3c2)cc1`: the result was inactive.
Consider `CCC(=C/c1sc2ccc3ccccc3c2[n+]1C)/C=C1\Sc2ccc3ccccc3c2N1C`, for which the inhibition is 64% (active).
The same measure, in the same setting: under `CC(C(=O)NCC1CCCCC1)N(C)Cc1cccc(Cl)c1` (stereo not given) stands 84% (active).
For `O=C1CCCN1CCCNC(=S)Nc1ccc(F)c(Cl)c1`, the inhibition is 58.5% (active).
For the molecule `FC(F)Oc1ccc(NC(=S)NCc2ccco2)cc1Cl`, the inhibition was 38% (active).
Take `COc1ccc(S(=O)(=O)/N=C2\C=C(NS(=O)(=O)c3ccccc3)C(=O)c3ccccc32)cc1`: the result was inactive.
Still for that read-out and setting: under `Cc1nnc(SC(C(=O)Nc2cc(Cl)cc(Cl)c2)c2ccccc2)[nH]c1=O` (stereo not given) stands “inactive”.
Same read-out and setting: under `Fc1cc(Br)ccc1NC(=S)Nc1cccnc1` stands “inactive”.
On to `CCNC(=O)c1ccc(OCC(=O)Nc2ccc(F)cc2)c(OC)c1`, for which the inhibition was 51% (active).
Take `Cc1nn(C)cc1N1C(=O)c2cccc3c(N)ccc(c23)C1=O`: the outcome was inactive.
`CCOC(=O)c1c(NC(=O)C(C)Sc2c[nH]c3ccccc23)sc2c1CCC2` (stereo not given): the inhibition was 155% (active).
`Cc1cccc(-n2cc(CN3CCN(C(=O)c4ncn[nH]4)CC3)c(-c3cccc(F)c3)n2)c1`: the outcome was inactive.
On to `O=C(NCCc1ccccc1)c1ccc2c(c1)N(Cc1ccccc1)CCS2`, for which the inhibition was 72% (active).
With `COC(=O)c1cc(NC(=O)c2cc(C(C)(C)C)nn2Cc2cccc(C)c2)ccc1N1CCOCC1`, the inhibition was 154% (active).
For the molecule `Cc1oc2c(F)c(F)c(F)c(F)c2c1S(=O)(=O)Nc1cccc(C(F)(F)F)c1`, the outcome was inactive.
For `CCc1cc(C(c2ccccc2OC)N2CCOCC2)c(NC(=O)c2ccccc2)s1` (stereo not given), the inhibition was 132% (active).
The same measure, in the same setting: under `Cc1cccc(CSc2ccc(-c3cccs3)nn2)c1` stands 112% (active); under `CCCC(=O)N1CCN(c2nnc(-c3ccc(C)cc3)c3ccccc23)CC1`, 78% (active).
Still for that read-out and setting: under `COc1ccc(Nc2ncnc3sc(-c4ccccc4)cc23)c(OC)c1` stands 146% (active).
`COC(=O)c1ccc(NC(=O)Nc2ccc(C)cc2)cc1`: the outcome was inactive.
As to `CN(c1cccc(NC(=O)Nc2ccc(Cl)cc2)c1)S(C)(=O)=O`, the inhibition is 42.5% (active).
For `CC(C)OC(=O)C(C#N)c1nc2ccccc2nc1N1CCN(Cc2ccccc2)CC1` (stereo not given), the result was inactive.
Take `Cc1ccc(-c2noc(CC(c3ccccc3)c3ccccc3)n2)cc1`: the inhibition was 116% (active).
Same read-out and setting: under `S=C(Nc1cccc(Cl)c1)Nc1ccc2c(c1)OCCO2` stands 47% (active); under `Cc1ccccc1OCC(=O)Nc1ccc(N2CCN(C(=O)C(C)C)CC2)c(Cl)c1`, 51% (active).
Turning to `O=C1CCc2cc(S(=O)(=O)N3CCC(C(=O)NCc4ccccc4Cl)CC3)ccc2N1`, the outcome was inactive.
As for `O=C(NCC(F)(F)F)Nc1nnc(C(F)(F)F)s1`, the outcome was inactive.
With `Cc1ccc(N2CCN(S(=O)(=O)c3ccc(F)cc3)CC2)c(C)c1`, the inhibition was 69.5% (active).
Same read-out and setting: the same measure for `Cc1ccccc1C(=O)OC1OC(=O)C(Cl)=C1Nc1ccccc1` (stereo not given): 65% (active).
As to `CS(=O)(=O)N(CC(=O)Nc1ccc(Cl)c(Cl)c1)C1CCCCC1`, the result was inactive.
Take `CCOc1ccc(CN2CCN(Cc3c[nH]c4ccccc34)CC2)cc1`: the inhibition was 40% (active).
Take `COc1ccc(-c2cc(C(F)(F)F)nc(S(C)(=O)=O)n2)cc1OC`: the inhibition was 77.5% (active).
Take `Oc1ccc2ccc3cccc[n+]3c2c1`: the result was inactive.

For orientation: inhibition means the relative decrease from the control value, in per cent.
